We go through 167 variants from the RNAGym collection of RNA variant scans (doi:10.1126/science.aae0568).

The chains are these.
B1: tRNA (parent)
chain: GUUCCGUUGGCGUAAUGGUAACGCGUCUCCCUCCUAAGGAGAAGACUGCGGGUUCGAGUCCCGUACGGAACG

Variants at the floor of the assay were thinned out.

In this data set the parent is B1. The data set is described as follows: yeast fitness relative to wild type (ratio to wild type); higher = fitter; tRNA-Arg(CCU), competitive growth, 37 C, YPD. Summed up:
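For this measurement, the tRNA-Arg(CCU) gene was varied by chemical synthesis at a 3% per-site mutation rate across 69 sites, and each variant was placed at the native genomic locus in Saccharomyces cerevisiae. The pooled strains went through a 24-hour competition in YPD at 37°C in six parallel replicates, with amplicons from start and end populations read by 100-nucleotide paired-end sequencing. Darwinian fitness relative to wild type followed from the change in each genotype's frequency. Genotypes needed ≥ 100 starting reads, and estimates < 0.5 were set to 0.5.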
Take C27G U28C A45C G48A C55A: the yeast fitness was 0.601. Regarding C27U A36U G44A, the yeast fitness was not above 0.5. C27U A36G U47G G50A: the yeast fitness was not above 0.5. As for C27G G48A C60U, the figure is not above 0.5.

As to C27G G48A C60G, the yeast fitness was found to be 0.751.

Turning to C27U A36C G56C G68A A70U, the yeast fitness was not above 0.5. Next, C27G C33U G44C C49U: not above 0.5; C27U A36C G39C G48C G63U A70U: 0.636; C27G C46U C61G G68U: not above 0.5. Turning to C27U A37C, the yeast fitness was 0.664. As for C27U A37G, the yeast fitness was found to be 0.899.

With C27U A37U, the yeast fitness came out at 0.626. Consider C27G C34G C46U, for which the yeast fitness turned out to be 0.65. For the variant C27U A40G C55U G56A U64G A69U, the yeast fitness was not above 0.5. Next, C27G C34G A57G G67C A69U: not above 0.5; C27G G44C A45G U64G: not above 0.5; C27G U32A: 0.539. As for C27G U32G, the yeast fitness is not above 0.5. Take C27G U32C: the yeast fitness was determined as 0.935.

As to C27G C34A C60A, the yeast fitness was 0.551. As to C27G C33G C55A, the yeast fitness is not above 0.5. Next, C27G G41C C66U: 0.747; C27G U32A G39A: 0.572. Regarding C27U A43C C60A, the yeast fitness is not above 0.5. Next, C27G G39C A69U: 0.566. With C27G C49A G58C, the yeast fitness is not above 0.5. Consider C27G G48C, for which the yeast fitness worked out at 0.632.

Turning to C27G G48A, the yeast fitness was 0.565. As to C27G U53A G63A, the yeast fitness is not above 0.5. In the case of C27G G39A C46U G68A, the yeast fitness was not above 0.5. Turning to C27G U28C C62G, the yeast fitness is not above 0.5. Turning to C27G C49U A65U A70G, the yeast fitness is not above 0.5.

Consider C27G G50A, for which the yeast fitness stood at 0.654. As for C27G C34A G68C, the yeast fitness is not above 0.5. Next, C27G G50C C60G: not above 0.5; C27U A36G G50A G58A A69C: not above 0.5. Turning to C27U A37C A40U A43U, the yeast fitness stood at 0.541. As for C27G G41C G68C, the yeast fitness came out at 0.626. For C27G C49U A65U, the yeast fitness was not above 0.5. In the case of C27G G48C G56C, the yeast fitness was not above 0.5.

Regarding C27G U47C, the yeast fitness amounted to 0.652. With C27G U53C, the yeast fitness was not above 0.5. Regarding C27G G41A A57C C62A, the yeast fitness was not above 0.5.

As for C27G G67C, the yeast fitness came to 0.677.

For the variant C27G G67A, the yeast fitness is 0.637. C27U A43C U59A: the yeast fitness turned out to be 0.645.

Turning to C27G C55A C66U, the yeast fitness was 0.545.

On to C27G G39C G52A, for which the yeast fitness is not above 0.5. In the case of C27G G39C C61U, the yeast fitness was 0.577.

Take C27G C46U G50A: the yeast fitness stood at 0.599. As for C27G U32A G41A, the figure is 0.671; as for C27G C34G C55G U59C C60U G67U, not above 0.5; as for C27G C61G, 0.554. Turning to C27G C61A, the yeast fitness was determined as 0.582. Take C27G C34G: the yeast fitness is not above 0.5. In the case of C27G C33A U47A, the yeast fitness was not above 0.5. For the variant C27G C46U A70G, the yeast fitness was 0.727. Take C27G C46U A70C: the yeast fitness turned out to be 0.729. Take C27G G52A C60G A69U A70C: the yeast fitness was 0.514. In the case of C27G C34A A40G, the yeast fitness came to 0.644.

Take C27G C46G U53G G58C C61A: the yeast fitness is not above 0.5. Take C27G C49U U54G: the yeast fitness is not above 0.5. As to C27G G48C A57U, the yeast fitness was not above 0.5. As for C27G G68A, the yeast fitness was determined as 0.607. Turning to C27G C34A C46G C55A, the yeast fitness was not above 0.5.

Regarding C27G U32G A42C, the yeast fitness is not above 0.5.

Take C27G G63A C66G: the yeast fitness is not above 0.5. On to C27G G48C A69G, for which the yeast fitness is not above 0.5.

Consider C27G G39A G67A, for which the yeast fitness was determined as 0.59.

For C27U A43G G52C C62U G63A, the yeast fitness is not above 0.5.

For C27G C46G U53G G58C G68A, the yeast fitness was not above 0.5. Regarding C27G U47G C49U C66U, the yeast fitness was found to be 0.584. Turning to C27G G52C, the yeast fitness is 0.549. Regarding C27U A43C U59A C62U, the yeast fitness was 0.517.

Take C27G C46U G51A: the yeast fitness amounted to 0.633. As for C27G C46U A69C, the yeast fitness came to 0.735. For the variant C27G C46U G50A C66U, the yeast fitness is not above 0.5. Next, C27U A43C: 0.965. As for C27U A43G, the yeast fitness turned out to be 0.898.

Regarding C27G C55G, the yeast fitness is not above 0.5.

In the case of C27G C55U, the yeast fitness is not above 0.5. With C27G G39A C46U A70G, the yeast fitness is not above 0.5.

Turning to C27G G56A A70U, the yeast fitness was determined as 0.531. Take C27G G56A A65G: the yeast fitness was 0.535. As to C27G C49G, the yeast fitness was determined as 0.621. C27G C49U: the yeast fitness was 0.614. C27G U32C A42C G48C C55G C60U: the yeast fitness is not above 0.5. For C27G U32C A42C G48C C55G C60U G68C, the yeast fitness is not above 0.5. For C27G G48C G52C C62G, the yeast fitness was not above 0.5.

For the variant C27G C33G G39A C46U C60G, the yeast fitness is not above 0.5. C27G C49A A57U: the yeast fitness was not above 0.5. As to C27U A42U U53G G68C, the yeast fitness came out at 0.545.

Take C27U A36U G38C A43C: the yeast fitness was not above 0.5. In the case of C27G U28A C30G C31U A40G G67A, the yeast fitness is not above 0.5. Consider C27G C33A A65U, for which the yeast fitness was not above 0.5. For the variant C27U A36C C61U, the yeast fitness is not above 0.5.

As for C27G C66A, the yeast fitness was not above 0.5. Consider C27G C66U, for which the yeast fitness came to 0.621. For the variant C27G C66G, the yeast fitness was determined as 0.579. For C27U A36U G38C A43C C66U, the yeast fitness was not above 0.5. For the variant C27G U53G A70G, the yeast fitness was not above 0.5. Regarding C27G U28G A36U A45U C49G, the yeast fitness is not above 0.5.

As for C27U A36G A37G G56C, the yeast fitness was not above 0.5.

On to C27G C55U G67C, for which the yeast fitness is not above 0.5. In the case of C27U A40C, the yeast fitness was 0.809. C27G C33G: the yeast fitness was found to be 0.524. Take C27G C33A: the yeast fitness was 0.593.

Take C27U A43C G68U: the yeast fitness was determined as 0.612.

Regarding C27G C46U U54C, the yeast fitness worked out at 0.738. As for C27U A36U G38C A43C G63A, the yeast fitness is not above 0.5. As for C27G C33U A69C, the yeast fitness turned out to be 0.544.

For the variant C27G G39A C46U C66U, the yeast fitness is not above 0.5. Turning to C27G C46G A65G, the yeast fitness stood at 0.631. Next, C27G G48A G67C A69U: 0.525; C27G G51A G63C: not above 0.5; C27U A36C G68C: 0.602. In the case of C27G G38C C55U, the yeast fitness is not above 0.5. With C27U A42U C62U, the yeast fitness stood at 0.559. Turning to C27G U28A C30G C31U G67A, the yeast fitness was 0.519. Turning to C27G U28A A65U A70U, the yeast fitness amounted to 0.558.

Regarding C27G C33G G51C C60U C61U, the yeast fitness is not above 0.5. Consider C27U A43C A70U, for which the yeast fitness turned out to be 0.749.

In the case of C27G G38A, the yeast fitness was determined as 0.745. For the variant C27G C46A G51A, the yeast fitness stood at 0.525. For C27G C46U C60U A69U, the yeast fitness was not above 0.5.

On to C27G G39A C61G C62G, for which the yeast fitness was not above 0.5. Consider C27G C46A C49G, for which the yeast fitness came to 0.704. As for C27G C33U A45U, the figure is 0.568; as for C27G U28C C61U, not above 0.5; as for C27G G38A G67U, not above 0.5. C27G G44C A45G A65G: the yeast fitness was not above 0.5. Take C27G U28C G52A C60G G68U A69C: the yeast fitness is not above 0.5. As for C27G U28A, the figure is 0.596; as for C27G C33G G39A C46U C61U A69U, 0.585; as for C27G C49U C60A, not above 0.5. Next, C27U A36U U54A A69C: 0.624; C27G U32C A57G: 0.578; C27G C33A G48A G51C: not above 0.5. For the variant C27G C55G A70U, the yeast fitness worked out at 0.617. As to C27G C46U C62U G68C, the yeast fitness is not above 0.5. As for C27G G41C, the yeast fitness worked out at 1.01. Turning to C27G U32C U54C C62U, the yeast fitness is not above 0.5. As for C27G C33G G41A A65C, the figure is not above 0.5; as for C27G C33U A40G C49U A69C, 0.703. On to C27G C49U C62U A65U, for which the yeast fitness was not above 0.5.

Consider C27U A36U, for which the yeast fitness was found to be 0.638. For the variant C27U A36C, the yeast fitness was determined as 0.541. In the case of C27G C46U C60U, the yeast fitness was 0.626. Consider C27G G39A C66U G68C, for which the yeast fitness is 0.575. As for C27G G50A C55G C62G G67U, the figure is not above 0.5.

As to C27U A42U, the yeast fitness is 1.09. Next, C27U A42C: 0.997; C27G G39A C46U G67A: 0.581; C27U A40C G58A A70C: 0.511. Next, C27U A43C A69U: 0.882; C27G G56A: 0.614; C27G G48A G51A: 0.527. Take C27G C62A: the yeast fitness turned out to be 0.516.

With C27G C62G, the yeast fitness came out at 0.695. On to C27G G39C, for which the yeast fitness came to 0.585. Consider C27U A37U C66U, for which the yeast fitness worked out at 0.542. Regarding C27G C34G U54A A70U, the yeast fitness is not above 0.5. Next, C27U A37C A40U A43U A65U: not above 0.5.

On to C27G C55A A70U, for which the yeast fitness is not above 0.5. As for C27G U32G A36C C46G A70U, the figure is not above 0.5. For the variant C27U A36U A43G C46U, the yeast fitness came out at 0.559. With C27U A36C G39C G48C G63U, the yeast fitness is 0.547.
